Experimental data from ChEMBL document CHEMBL5653630, “Activation of the p53-MDM4 regulatory axis defines the anti-tumour response to PRMT5 inhibition through its role in regulating cellular splicing” (Sci Rep, 2018).
Blank lines part the entries; values can stand above or below the compound they belong to. Activity calls are given as the source filed them. The rule behind the calls is not given here.

Columns and labels:
[1] = target: Apoptosis regulator BAX (Homo sapiens) (UniProt Q07812); experiment: In vivo inhibition of PRMT5 in human Z138 cells xenografted in mouse assessed as increase in BAX expression at 100 mg/kg, po BID measured for 7 days; assay type: functional, organism-based; conditions: Z-138, time 7.0 day
Sequence of Apoptosis regulator BAX (Homo sapiens) (Q07812 whole entry): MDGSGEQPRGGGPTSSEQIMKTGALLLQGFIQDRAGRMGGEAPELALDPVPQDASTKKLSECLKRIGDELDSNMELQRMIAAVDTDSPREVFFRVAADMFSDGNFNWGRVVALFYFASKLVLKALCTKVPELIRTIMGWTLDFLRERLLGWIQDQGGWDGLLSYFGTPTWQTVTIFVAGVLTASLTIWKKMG

Z-138 [2] = experiment: In vivo inhibition of PRMT5 in human Z138 cells xenografted in mouse assessed as increase in CDKN1 expression at 100 mg/kg, po BID measured for 7 days; assay type: functional, organism-based; conditions: time 7.0 day
Z-138 [3] = experiment: In vivo inhibition of PRMT5 in human Z138 cells xenografted in mouse assessed as increase in GADD45A expression at 100 mg/kg, po BID measured for 7 days; assay type: functional, organism-based; conditions: time 7.0 day
Z-138 [4] = experiment: Antitumor activity against human Z138 cells xenografted in mouse assessed as reduction in tumor volume at 200 mg/kg, po qd pretreated for 21 days followed by treatment holiday for 10 days and further compound treatment for 2 weeks starting from day 32 followed by 1 week treatment holiday; assay type: functional, organism-based; conditions: time 52.0 day
Z-138 [5] = experiment: Induction of cell cycle arrest in human Z138 cells assessed as decrease in 2n cell population measured upto 1000 nM measured for 2 to 5 days by propidium iodide staining based flow cytometric analysis; assay type: functional; conditions: time 2-5 day
[6] = test system: KATO III stomach cancer cell line; experiment: Antiproliferative activity against human KATO III stomach cancer cell line assessed as cell growth inhibition incubated for 10 days; assay type: functional; conditions: 240 h, time 10 day
Method in brief: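 Eurofins-panel 10-day assay in 384-well plates. Cells grown in RPMI-1640 with 10% FBS, 2 mM L-alanyl-L-glutamine and 1mM Na pyruvate, or a special medium, at 37°C in 5% CO₂. Compound added 24 h after seeding, 10-point 3.16-fold series in 0.1% DMSO. Medium replaced and compound re-dosed at 168 h. Nuclei fixed and stained after 240 h, then imaged to give a relative cell count. gIC50 is the concentration giving growth midway between untreated and time-zero counts, from a 4-parameter fit.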

SNU1 = experiment: Antiproliferative activity against human SNU1 cells assessed as cell growth inhibition incubated for 10 days; assay type: functional; conditions: SNU1, 240 h, time 10 day
ACHN = experiment: Antiproliferative activity against human ACHN cells assessed as cell growth inhibition incubated for 10 days; assay type: functional; conditions: 240 h, time 10 day
Method in brief: (§1)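 Cells kept in RPMI-1640 with 10% FBS, 2 mM L-alanyl-L-glutamine and 1 mM Na pyruvate (or a special medium) at 37°C, 5% CO2. Compound added 24 h after seeding, 10 concentrations in 3.16-fold dilution, 0.1% DMSO final. Medium replaced and cells re-dosed at 168 h; 240 h incubation. Nuclei fixed, dye-stained and imaged. gIC50 = growth midway between untreated and time-zero cell counts, from a 4-parameter fit.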

HepG2 = experiment: Antiproliferative activity against human HepG2 cells assessed as cell growth inhibition incubated for 10 days; assay type: functional; conditions: HepG2, 240 h, time 10 day
Method in brief: (§2)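 Outsourced panel run in 384-well plates. Cells were grown in RPMI-1640/10% FBS or a special medium at 37°C, 5% CO2. Compound was added 24 h after seeding as a 10-point, 3.16-fold series in 0.1% DMSO. Medium was refreshed and cells re-dosed at 168 h, with a time-zero plate kept. At 240 h cells were fixed, nuclei stained and imaged. gIC50 is growth midway between untreated and time zero, from a 4-parameter fit.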

DOHH-2 = experiment: Antiproliferative activity against human DOHH-2 cells assessed as cell growth inhibition incubated for 6 days by celltiter-glo assay; assay type: functional; conditions: DOHH-2, 144 h, time 6 day
SNU-423 = experiment: Antiproliferative activity against human SNU-423 cells assessed as cell growth inhibition incubated for 10 days; assay type: functional; conditions: SNU-423, 240 h, time 10 day
Hs746T = experiment: Antiproliferative activity against human Hs746T cells assessed as cell growth inhibition incubated for 10 days; assay type: functional; conditions: 240 h, time 10 day
Method in brief: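 Eurofins panel, 384-well. Cells kept in RPMI-1640 with 10% FBS, 2 mM L-alanyl-L-glutamine and 1 mM Na pyruvate, or in a special medium, at 37°C under 5% CO2. Compound added 24 h after seeding as 10 concentrations in 3.16-fold steps, 0.1% DMSO final. Medium replaced and compound re-dosed at 168 h. After 240 h, cells fixed and nuclei stained for imaging. gIC50 = growth midway between untreated cells and time-zero count.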

U-251 = experiment: Antiproliferative activity against human U-251MG cells assessed as cell growth inhibition incubated for 6 days by celltiter-glo assay; assay type: functional; conditions: U-251, 144 h, time 6 day
Method in brief: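 Cells seeded in 384-well plates at an optimized density and held 24 h. CellTiter-Glo luminescence read at Day 0 and Day 6. Four-parameter fit. gIC50 = midpoint of the growth window between DMSO and T0. Curves required ≥1.5 population doublings.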

[7] = target: Protein arginine N-methyltransferase 5 (Homo sapiens) (UniProt O14744); experiment: Inhibition of PRMT5 in human Z138 cells assessed as MDM4 splicing at 8 to 1000 nM incubated for 3 days by RT-PCR analysis; assay type: cell-based; conditions: dose 8-1000 nM, time 3.0 day
Sequence of Protein arginine N-methyltransferase 5 (Homo sapiens) (O14744 whole entry): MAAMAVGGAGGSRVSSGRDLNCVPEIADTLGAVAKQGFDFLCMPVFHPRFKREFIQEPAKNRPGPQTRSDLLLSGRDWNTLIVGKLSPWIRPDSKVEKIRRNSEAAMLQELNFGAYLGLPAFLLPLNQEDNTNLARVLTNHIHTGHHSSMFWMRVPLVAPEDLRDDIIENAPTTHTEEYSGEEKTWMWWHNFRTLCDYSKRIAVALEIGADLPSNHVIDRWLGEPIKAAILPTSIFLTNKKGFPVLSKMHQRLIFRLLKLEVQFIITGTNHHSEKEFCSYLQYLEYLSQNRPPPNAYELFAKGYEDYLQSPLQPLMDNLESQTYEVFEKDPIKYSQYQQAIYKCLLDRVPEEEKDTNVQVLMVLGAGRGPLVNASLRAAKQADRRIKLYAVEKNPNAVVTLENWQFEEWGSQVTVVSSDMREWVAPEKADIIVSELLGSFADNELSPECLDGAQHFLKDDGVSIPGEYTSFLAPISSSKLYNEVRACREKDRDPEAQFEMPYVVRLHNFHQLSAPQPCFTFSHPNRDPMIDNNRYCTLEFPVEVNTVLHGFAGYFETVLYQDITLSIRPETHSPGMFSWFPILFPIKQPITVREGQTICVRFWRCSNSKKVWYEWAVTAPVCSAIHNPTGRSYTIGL

A101D = experiment: Antiproliferative activity against human A101D cells assessed as cell growth inhibition incubated for 10 days; assay type: functional; conditions: 240 h, time 10 day; method in brief: as §1
HCT-116 = experiment: Antiproliferative activity against human HCT-116 cells assessed as cell growth inhibition incubated for 10 days; assay type: functional; conditions: HCT-116, 240 h, time 10 day; method in brief: as §2
SHP77 = experiment: Antiproliferative activity against human SHP77 cells assessed as cell growth inhibition incubated for 10 days; assay type: functional; conditions: SHP77, 240 h, time 10 day
AGS = experiment: Antiproliferative activity against human AGS cells assessed as cell growth inhibition incubated for 10 days; assay type: functional; conditions: 240 h, time 10 day; method in brief: as §1
[8] = target: Protein arginine N-methyltransferase 5 (Homo sapiens) (UniProt O14744); experiment: Inhibition of PRMT5 in p53 knockout human Z138 cells at 1 to 100000 nM incubated for 3 to 6 days; assay type: cell-based; conditions: dose 1-100000 nM, time 3-6 day
A-427 = experiment: Antiproliferative activity against human A-427 cells assessed as cell growth inhibition incubated for 10 days; assay type: functional; conditions: A-427, 240 h, time 10 day; method in brief: as §1
SK-OV-3 = experiment: Antiproliferative activity against human SK-OV-3 cells assessed as cell growth inhibition incubated for 10 days; assay type: functional; conditions: SK-OV-3, 240 h, time 10 day
A 172 = experiment: Antiproliferative activity against human A-172 cells assessed as cell growth inhibition incubated for 6 days by celltiter-glo assay; assay type: functional; conditions: A 172, 144 h, time 6 day
CGTH-W-1 = experiment: Antiproliferative activity against human CGTH-W-1 cells assessed as cell growth inhibition incubated for 10 days; assay type: functional; conditions: CGTH-W-1, 240 h, time 10 day; method in brief: as §1
WiDr = experiment: Antiproliferative activity against human WiDr cells assessed as cell growth inhibition incubated for 10 days; assay type: functional; conditions: 240 h, time 10 day
SK-MEL-28 = experiment: Antiproliferative activity against human SK-MEL-28 cells assessed as cell growth inhibition incubated for 10 days; assay type: functional; conditions: SK-MEL-28, 240 h, time 10 day
DK-MG = experiment: Antiproliferative activity against human DK-MG cells assessed as cell growth inhibition incubated for 10 days; assay type: functional; conditions: 240 h, time 10 day; method in brief: as §2
U-266 = experiment: Antiproliferative activity against human U266B1 cells assessed as cell growth inhibition incubated for 10 days; assay type: functional; conditions: U-266, 240 h, time 10 day
SW-403 = experiment: Antiproliferative activity against human SW403 cells assessed as cell growth inhibition incubated for 10 days; assay type: functional; conditions: SW-403, 240 h, time 10 day

inhibition [1]: Active
Structure (SMILES): CC(=O)N1CCC(Nc2cc(C(=O)NC[C@H](O)CN3CCc4ccccc4C3)ncn2)CC1 [PEMRAMETOSTAT]
inhibition (Z-138 [2]): Active
inhibition (Z-138 [3]): Active
Activity (Z-138 [4]): Active
Activity (Z-138 [5]): Active

GI50 [6]: 16.7 nM
GI50 (SNU1): 1040 nM
GI50 (ACHN): 38.6 nM
GI50 (HepG2): 214 nM
GI50 (SNU-423): 66 nM
GI50 (U-251): 3490 nM
inhibition [7]: Active
GI50 (HCT-116): 166 nM
GI50 (AGS): 2030 nM
inhibition [8]: Active
GI50 (SK-OV-3): 52.6 nM
GI50 (SK-MEL-28): 239 nM
GI50 (SW-403): 153 nM
Structure (SMILES): O=C(NC[C@H](O)CN1CCc2ccccc2C1)c1ccnc(NC2CCC2)c1
GI50 (DOHH-2): 116 nM
GI50 (Hs746T): 171 nM
GI50 (A101D): 190 nM
GI50 (SHP77): 152 nM
GI50 (A-427): 130 nM
GI50 (A 172): 590 nM
GI50 (CGTH-W-1): 82.2 nM
GI50 (WiDr): 505 nM
GI50 (DK-MG): 89.5 nM
GI50 (U-266): 78.5 nM
